Laboratory results from paper PMC7941214 (Journal of medicinal chemistry, 2019).
“And” between values parts separate entries of the source, which are not always exact repeats. Equal entries are not always repeated.

Columns and labels:
[1] = test system: E. coli ATCC 25922; assay: Broth microdilution MIC/MBC, E. coli; type: cell-based, Escherichia coli; settings: for MIC E. coli ATCC 25922: value before the parentheses, two values = two repeats; for MBC E. coli ATCC 25922: value in parentheses
Procedure, shortened: (§1)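 CLSI broth microdilution in cation-adjusted Mueller–Hinton broth. Log-phase cultures were diluted to 7.5 × 10^5 CFU/mL, then mixed 1:1 with 2-fold serial dilutions of gold complexes from DMSO or water stocks, in triplicate, and held 37 °C, 18 h, static. MIC: lowest concentration giving >90% inhibition by OD600 against medium-only and bacteria-only wells. […] E. coli ATCC 25922 quality control was checked each run with ciprofloxacin and […].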

[2] = test system: A. baumannii NCTC 13420; assay: Broth microdilution MIC/MBC, A. baumannii; type: cell-based, Acinetobacter baumannii; settings: for MIC A. baumannii NCTC 13420: value before the parentheses, two values = two repeats; for MBC A. baumannii NCTC 13420: value in parentheses
[3] = test system: P. aeruginosa NCTC 13437; assay: Broth microdilution MIC/MBC, P. aeruginosa; type: cell-based, Pseudomonas aeruginosa; settings: for MIC P. aeruginosa NCTC 13437: value before the parentheses, two values = two repeats; for MBC P. aeruginosa NCTC 13437: value in parentheses
Procedure, shortened: as §1

[4] = test system: E. cloacae NCTC 13405; assay: Broth microdilution MIC/MBC, E. cloacae; type: cell-based, Enterobacter cloacae; settings: for MIC E. cloacae NCTC 13405: value before the parentheses, two values = two repeats; for MBC E. cloacae NCTC 13405: value in parentheses
Procedure, shortened: as §1

[5] = test system: K. pneumoniae ATCC 700603; assay: Broth microdilution MIC/MBC, K. pneumoniae; type: cell-based, Klebsiella pneumoniae; settings: for MIC K. pneumoniae ATCC 700603: value before the parentheses, two values = two repeats; for MBC K. pneumoniae ATCC 700603: value in parentheses
Procedure, shortened: as §1

[6] = Log P determination; settings: n-octanol/water, Au by FAAS
[7] = test system: S. aureus JE2 (USA300); assay: Broth microdilution MIC/MBC, S. aureus; type: cell-based, Staphylococcus aureus; settings: for MBC S. aureus JE2 (USA300): value in parentheses; for MIC S. aureus JE2 (USA300): value before the parentheses, two values = two repeats
Procedure, shortened: as §1

[8] = test system: E. faecium ATCC 700221; assay: Broth microdilution MIC/MBC, E. faecium; type: cell-based, Enterococcus faecium; settings: for MIC E. faecium ATCC 700221: value before the parentheses, two values = two repeats; for MBC E. faecium ATCC 700221: value in parentheses
Procedure, shortened: as §1

| SMILES | MIC E. coli ATCC 25922 [1] [µM] | MBC E. coli ATCC 25922 [1] [µM] | MIC A. baumannii NCTC 13420 [2] | MBC A. baumannii NCTC 13420 [2] [µM] | MIC P. aeruginosa NCTC 13437 [3] [µM] | MBC P. aeruginosa NCTC 13437 [3] [µM] | MIC E. cloacae NCTC 13405 [4] | MBC E. cloacae NCTC 13405 [4] [µM] | MIC K. pneumoniae ATCC 700603 [5] [µM] | MBC K. pneumoniae ATCC 700603 [5] [µM] | log P [6] | MBC S. aureus JE2 (USA300) [7] [µM] | MIC E. faecium ATCC 700221 [8] | MBC E. faecium ATCC 700221 [8] [µM] | MIC S. aureus [7] | MIC S. aureus JE2 (USA300) [7] [µM] | fold enhancement of activity over auranofin, E. faecium ([8]; vs auranofin) |
| --- | --- | --- | --- | --- | --- | --- | --- | --- | --- | --- | --- | --- | --- | --- | --- | --- | --- |
| CC[PH](CC)(CC)[Au][S]C1OC(CO)C(O)C(O)C1O [Compound 11, (1-Thio-D-mannopyranosato)(triethylphosphine) Gold(I)] | 16 | 16 | 31 µM | 63 | 502 | 502 | 125 µM | 251 | 502 | 502 | −0.59 | 0.1 | 0.1 µM and 0.06 µM | 0.5 | – | – | – |
| CC[P+](CC)(CC)[Au-][S]CC(=O)OC [Compound 22, (Methyl Mercaptoacetatato)(triethylphosphine) Gold(I)] | 76 | 76 | 19 µM | 76 | 305 | 305 | 38 µM | 152 | 76 | 76 | 1.75 | 0.02 | – | 0.6 | in the nanomolar range | – | – |
| CC(=O)NC1C([S][Au][PH](C)(C)C)OC(CO)C(O)C1O [Compound 39, (2-Acetamido-2-deoxy-1-thio-β-D-glucopyranosato)-(trimethylphosphine) Gold(I)] | – | 31 | 16 µM and 8 µM | 16 | >503 | – | 8 µM and 16 µM | 16 | 31 | 126 | −2.03 | 0.5 | – | 0.5 | – | 0.5 | – |
| CC[PH](CC)(CC)[Au][O]C1OC(CO)C(OC2OC(CO)C(O)C(O)C2O)C(O)C1O [Compound 13, [β-D-Galactopyranosyl-(1→4)-β-D-glucopyranosato]-(triethylphosphine) Gold(I)] | 24 | 24 | 24 µM and 48 µM | 190 | 381 | 381 | 190 µM | 190 | 381 | 381 | – | 0.09 | 0.09 µM | 0.4 | – | – | – |
| CC[PH](CC)(CC)[Au][S]c1ccccc1N [Compound 16, (2-Aminobenzenethiolato)(triethylphosphine) Gold(I)] | 36 | 36 | 18 µM and 36 µM | 18 | 291 | 291 | – | – | 146 | 146 | 0.61 | 0.6 | 0.02 µM | 0.1 | in the nanomolar range | 0.009 | more than 7 |
| Fc1ccc([PH+](c2ccc(F)cc2)c2ccc(F)cc2)cc1.[Cl][Au] [Compound 29, (Tris(4-fluorophenyl)phosphine)gold Chloride] | >467 | – | 29 µM and 58 µM | 233 | >467 | – | >467 µM | – | >467 | – | >4.04 | – | 2 µM and 4 µM | 4 | – | – | – |
